The source of these data is ChEMBL document CHEMBL1914285, “Identification of new antimalarial leads by use of virtual screening against cytochrome bc₁” (Bioorg Med Chem, 2011).

In this test the test system is Plasmodium falciparum. As to the kind of experiment: Antiplasmodial activity against chloroquine-resistant Plasmodium falciparum W2 infected in human erythrocytes after 48 hrs by FACS analysis. In kind it is functional, organism-based. Conditions: W2, 48 h. The gist of the method:
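Ring-stage W2-infected human RBCs at ~1% parasitemia, sorbitol (5%) synchronized; 48 h at 37 °C with compounds in RPMI-1640, 25 mM HEPES pH 7.4, 10% heat-inactivated human serum (or 0.5% Albumax/2% human serum), 100 hypoxanthine, 3% O2/5% CO2/91% N2. Cells fixed in 2% HCHO, stained with 1 nM YOYO-1 (NH4Cl/Triton X-100), flow cytometry at ex 488/em 520 nm; IC50 by curve fitting.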
For orientation: In flow cytometry, cells or beads pass a laser one at a time.

As usually defined, the IC50 is the concentration at which inhibition is half-maximal. Lower therefore signals higher potency. Compound `c1cnc(SCCOc2ccc3c(c2)CCC3)nc1` showed an IC50 of over 50 µM.

Consider `Cc1ccc(NC(=O)CSc2nc(O)cc(NS(=O)(=O)c3ccccc3)n2)cc1`, for which the IC50 was over 50 µM.

Consider `CCn1c(SCc2nc(-c3cccs3)no2)nnc1-c1c[nH]c2ccccc12`, for which inhibition was half-maximal at 28.5 µM (IC50).

`CSCCC(N)c1nc(C(=O)CC(Cc2c[nH]c3ccccc23)C(N)=O)cs1` (stereo not drawn) gave an IC50 of over 50 µM.

Compound `NC(=O)C(CC(=O)c1csc(C2CCCNC2)n1)Cc1c[nH]c2ccccc12` (stereo not drawn) gave an IC50 of over 50 µM.

On to `Cc1ccc(C)n1CCSc1nc(N)cc(N)n1`, for which the 50% inhibitory concentration (IC50) was over 50 µM.

Take `Cc1ccc2[nH]c3nc(SCC(=O)Nc4sc5c(c4C#N)CCCC5)nnc3c2c1`: the IC50 is over 50 µM.

Consider `COc1ccc2[nH]c3nc(SCC(=O)Nc4nc(C(C)(C)C)cs4)nnc3c2c1`, for which the concentration for half-maximal inhibition (IC50) was 27.1 µM.

In turn, `O=C(Cc1ccc2c(c1)CCC2)NCCc1ccco1` registered an IC50 of over 50 µM.

In turn, `c1ccn2cc(CSc3nnc(C4CC4)o3)nc2c1` returned an IC50 of over 50 µM.

As for `CCCNc1nnc(SCc2cscn2)s1`, the IC50 was over 50 µM.

Compound `COc1ccc(-c2noc(CSc3nnc(-c4c[nH]c5ccccc45)n3C)n2)cc1OC` showed an IC50 of 12.1 µM. In other words, the double-digit micromolar range.

Take `Cc1nc2ccccc2nc1CSCc1ccco1`: the IC50 was over 50 µM.

As to `COc1ccc(SCCc2ccc(C)nc2)cc1`, the IC50 was over 50 µM.

`O=C(CSc1nnc(-c2c[nH]c3ccccc23)o1)c1ccc2c(c1)OCCO2` returned an IC50 of over 50 µM.

For `CCSc1nnc(NC(=O)CS(=O)(=O)c2c[nH]c3ccccc23)s1`, the IC50 was over 50 µM.

In the case of `COc1ccc(NC(=O)CCCn2c(=S)[nH]c3ccccc3c2=O)cc1OC`, the 50% inhibitory concentration (IC50) was over 50 µM.

Compound `Cc1ccc(CNC(=O)CCn2c(=S)[nH]c3cc4c(cc3c2=O)OCO4)o1` showed an IC50 of over 50 µM.

Compound `O=C(NCc1ccoc1)C1CCC(Cn2c(=S)[nH]c3ccccc3c2=O)CC1` (stereo not drawn) showed a half-maximal inhibitory concentration (IC50) of over 50 µM.

The compound `O=C(NCc1cccnc1)C1CCC(Cn2c(=S)[nH]c3ccccc3c2=O)CC1` (stereo not drawn) gave an IC50 of 1.97 µM.

On to `Cn1c(SCc2nc(-c3ccc(Cl)cc3)no2)nnc1-c1c[nH]c2ccccc12`, for which the IC50 was over 50 µM.

In the case of `Cc1ccccc1OCCSc1nnc(-c2c[nH]c3ccccc23)n1C`, the IC50 is 6.69 µM.

Consider `Cn1c(SCc2nc(-c3cccs3)no2)nnc1-c1c[nH]c2ccccc12`, for which the IC50 stood at 29.5 µM.
